KCNQ1 pot: potentiators or activators of KCNQ1 channel, primary screen, cell-based, thallium flux, high-throughput | B-score at 10 µM | 310,000 compounds, 0.35% hits | CHO-K1 KCNQ1, thallium flux FluxOR fluorescence; active compounds read high | Potassium voltage-gated channel subfamily KQT member 1 (Homo sapiens), P51787;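 active = fluorescence ratio B-score, a plate-corrected score, at least three library SD, with initial intensity B-score within 5 SD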
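Assay system: CHO-K1 cells stably expressing KCNQ1. Medium: assay buffer for compound exposure, DMSO matched across wells. Timing: 37 °C overnight plating, 90-min dark dye load, 20-min compound pretreatment. Signal: kinetic FluxOR fluorescence, 10 s baseline plus 110 s post-stimulus.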
KCNK9 inh: KCNK9 potassium channel inhibitors, primary screen, HEK293 cells, thallium flux | Potassium channel subfamily K member 9 (Homo sapiens), Q9NPC2 | FluxOR thallium flux fluorescence; active compounds read low | B-score at 10 µM | 310,000 compounds, 1.2% hits;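 active = ratio B-score over 3 SD below the library mean, with starting fluorescence within 5 SD of its mean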;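 note: negative B-score means less thallium flux so channel inhibition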
Kir21 block: inhibitors of mouse Kir2.1 inward-rectifier potassium channel; Inward rectifier potassium channel 2 (Mus musculus), P35561; HEK293-Kir2.1, FluxOR thallium flux fluorescence; active compounds read low; B-score at 10 µM; 310,000 compounds, 0.85% hits; AID 1672, 2009;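 active = fluorescence ratio B-score at or below minus 3 SD of library scores, with starting-brightness B-score within 2 SD, cut at about -4.2 in these data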;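 note: channel flux triggered by added potassium and thallium sulfate stimulus; B-score of peak minus minimum fluorescence over baseline after thallium stimulus; more negative B-score means stronger Kir2.1 block with less thallium influx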
Target sequence (P35561 whole entry, looked up): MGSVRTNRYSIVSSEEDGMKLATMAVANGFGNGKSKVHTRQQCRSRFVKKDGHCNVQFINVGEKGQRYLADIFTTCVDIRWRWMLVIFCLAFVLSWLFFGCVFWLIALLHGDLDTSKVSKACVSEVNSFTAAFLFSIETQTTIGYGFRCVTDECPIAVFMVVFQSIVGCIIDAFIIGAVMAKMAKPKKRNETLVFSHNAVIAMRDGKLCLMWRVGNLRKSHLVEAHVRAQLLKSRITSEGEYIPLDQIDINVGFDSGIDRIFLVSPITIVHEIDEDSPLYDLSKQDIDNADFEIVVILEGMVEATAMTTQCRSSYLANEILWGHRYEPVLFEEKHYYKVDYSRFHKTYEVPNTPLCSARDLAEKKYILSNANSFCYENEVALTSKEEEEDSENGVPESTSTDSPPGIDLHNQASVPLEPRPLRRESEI
KCNQ1 inh: inhibitors of human KCNQ1 channel, primary screen, cell-based, thallium flux, high-throughput | CHO-K1 KCNQ1, FluxOR thallium flux fluorescence; active compounds read high | AID 2642, 2010 | B-score at 10 µM | 310,000 compounds, 1.3% hits | Potassium voltage-gated channel subfamily KQT member 1 (Homo sapiens), P51787;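 active = compounds whose thallium flux B-score, printed positive for inhibition, exceeds three library SD while starting fluorescence stays within three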;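 note: channel opened by potassium depolarization with thallium stimulus after 20 min compound exposure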
KCNK3 inh: human KCNK3 channel inhibitors, primary screen, CHO cells, FluxOR thallium flux, B-score | Potassium channel subfamily K member 3 (Homo sapiens), O14649 | FluxOR fluorescence; active compounds read low | B-score at 10 µM | 340,000 compounds, 0.84% hits;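 active = B-score under library mean minus 4 SD, starting fluorescence ratio at most library mean plus 5 SD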;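 note: more negative B-score means stronger inhibition of thallium flux through KCNK3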
hERG protect: hERG rescue from dofetilide block, primary screen, cell-based, CHO-hERG, FluxOR thallium flux, dofetilide IC70 | 310,000 compounds, 0.51% hits | activation (rescue from dofetilide block), less the hit threshold, % at 10 µM | Voltage-gated inwardly rectifying potassium channel KCNH2 (Homo sapiens), Q12809 | AID 1511, 2009 | dofetilide IC70 present;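 active = activation above the mean of controls blocked by dofetilide plus 5 SD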;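 note: thallium influx through hERG after potassium depolarization seen as dye fluorescence rise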
KCNK9 inh conf: KCNK9 potassium channel inhibitors, confirmation, HEK293 cells, thallium flux, duplicate; FluxOR thallium flux fluorescence; 4,900 compounds, 43% hits; inhibition, % at 10 µM; shares compounds with KCNK9 inh;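 active = thallium signal inhibited by more than 5 SD of the compound-free buffer control wells, on both duplicate plates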;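 note: 0% = assay buffer control wells without compound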
Kir2-1 spec: mouse Kir2.1 channel inhibition, confirmation, selectivity assay for KCNK9 modulator project, cell-based, HEK293, thallium flux; shares compounds with KCNK9 inh; Kir2.1 cells, FluxOR thallium flux fluorescence; inhibition, % at 10 µM; 4,900 compounds, 4% hits; AID 492993, 2010;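 active = thallium signal drop more than 5 SD beyond the mean of the no-compound control wells, seen in both duplicate plates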;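 note: signal is fluorescence rise after thallium addition divided by baseline fluorescence; plate controls were assay buffer only for no effect and full block by chlorpromazine control for full effect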
KCNK9 uninduced: thallium flux in non-induced HEK293 cells, confirmation, counter-screen for KCNK9 inhibitor project, cell-based, second counter screen, non-induced KCNK9-HEK293; shares compounds with KCNK9 inh; FluxOR thallium flux; inhibition, % at 10 µM; 4,900 compounds, 40% hits; AID 492997, 2010;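 active = thallium signal drop beyond 5 SD of the untreated control mean, on both duplicate plates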;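 note: plate controls were buffer only IC0 wells for no effect and SID17386958 at its maximal inhibitory level for full effect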
KCNK3 confirm: retest of human KCNK3 channel inhibitors, confirmation, CHO cells, FluxOR thallium flux, triplicate. shares compounds with KCNK3 inh. FluxOR fluorescence; 0% buffer, 100% carvedilol maximal block. ratio percent of control, % at 10 µM. 2,400 compounds, 99% hits. AID 651638, 2012;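 active = ratio percent of control, averaged over triplicates, above buffer control mean plus 5 SD, cut at about 64% in these data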;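 note: ratio is the fluorescence rise from min to max over baseline after thallium stimulus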
KCNK3 uninduced: thallium flux inhibition in non-induced cells, primary screen, counter-screen for KCNK3 inhibitor project, cell-based, non-induced KCNK3 line, FluxOR thallium, triplicate. thallium flux ratio (lower = more inhibition) at 10 µM. shares compounds with KCNK3 inh. 2,400 compounds, 40% hits. AID 651747, 2012. non-induced KCNK3 parental cells; active compounds read low;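 active = thallium flux ratio, averaged over three wells, more than 5 SD below the buffer control mean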;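 note: host cells are CHO cells without KCNK3 induction; ratio is peak minus trough fluorescence over baseline then normalized to buffer controls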
Active calls of the source: *; i = inactive; . = no result given. Most compounds without a hit are left out; they make up all but 3.7% or so of the library.

SMILES | KCNQ1 pot | KCNK9 inh | Kir21 block | KCNQ1 inh | KCNK3 inh | hERG protect | KCNK9 inh conf | Kir2-1 spec | KCNK9 uninduced | KCNK3 confirm | KCNK3 uninduced
COc1ccc(CNC(=O)C2CCCN(S(=O)(=O)c3ccc(F)cc3)C2)cc1 (configuration not stated) | i | i | 1.56 | i | i | -7.8 | . | . | . | . | .
COc1ccc(-c2[nH]c(-c3ccc4c(c3)OCO4)nc2-c2ccccc2)cc1 | i | -10.7* | 0.84 | 11* | -10.2* | -7.2 | 55.5%* | i | 35.0%* | 153.7* | 0.105*
CCn1c(C(=O)N2CCC(C(=O)NCCCSC3CCCCC3)CC2)cc2sccc21 | i | i | -0.15 | i | -9.26* | -20.7 | i | i | i | 92.3* | i
Cc1ccc(C)c(-c2csc(N/N=C/c3ccco3)n2)c1 | i | -8.92* | -1.68 | i | -11.3* | -6.8 | 38.5%* | i | 27.0%* | 114.7* | 0.157*
COc1ccc(NC(=O)c2sccc2OS(=O)(=O)N(C)C)cc1 | i | i | 0.4 | i | i | -2.4 | . | . | . | . | .
Cc1cc(C)nc(NC(=O)CSc2nn(-c3ccccc3)c(=S)s2)n1 | i | i | 1.08 | i | i | -3.8 | . | . | . | . | .
COC(=O)COc1ccc(/C=N/NC(=O)CN(c2ccccc2OC)S(=O)(=O)c2ccccc2)cc1 | i | -13.5* | -0.07 | i | -16.3* | -21.7 | i | i | i | 116.3* | 0.139*
CC(C(=O)NC(=O)NC1CCCCC1)N1CCN(c2ccc(O)cc2)CC1 (configuration not stated) | . | . | . | . | i | . | . | . | . | . | .
O=C(CSc1ncc(C(F)(F)F)cc1Cl)N1CCN(S(=O)(=O)c2ccc(Cl)cc2)CC1 | i | i | 1.68 | i | i | 3.0 | i | i | i | . | .
C=CCN1C(=O)c2ccccc2NC1c1ccc(Br)s1 (configuration not stated) | i | -9.19* | -3.75 | i | i | -12.8 | 37.5%* | i | 30.0%* | 107.0* | i
COc1cc(/C=C2\C(=N)N3N=C(S(C)(=O)=O)SC3=NC2=O)cc(OC)c1OCCOc1cccc(C)c1 | i | i | 1.74 | i | i | -34.1 | i | i | i | . | .
Cc1cccc(-c2nnc(-c3cccc(NC(=O)Cc4cccs4)c3)o2)c1 | i | -17.1* | -0.13 | i | -15.9* | -0.5 | 54.0%* | i | 29.5%* | 148.3* | 0.14*
CCN(c1ccc(OC)cc1)S(=O)(=O)c1cc(-c2cc(C)no2)ccc1C(C)C | i | -16.1* | -0.08 | i | -9.23* | -8.3 | 59.5%* | i | 38.5%* | 121.0* | 0.136*

Screening results (PubChem)
